The test system of data set [1] is HT-29. Kind of data set: Antiproliferative activity against human HT-29 cells assessed as reduction in cell growth incubated for 24 hrs by MTT assay. In kind it is functional, cell-based. Particulars: HT-29, 24 h. The method in brief: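 HT-29 colon cancer cells seeded per well and incubated overnight, then exposed for 24 h to serial dilutions of compound (10 mM DMSO stock diluted in medium), with doxorubicin and DMSO controls. MTT (0.5 mg/mL) added for 2 h at 37 °C, formazan dissolved in DMSO, absorbance read at 570 nm. IC50 from triplicate assays, mean ± S.E.M.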
(Tetrazolium assays rely on reduction of a dye to a coloured formazan, in cell work by metabolically active cells.)

The nature of data set [2]: Toxicity in BALB/c mouse assessed as glucose level at 10 mg/kg, ip measured at 120 mins (reference value: 106 to 141 mg/dl). Particulars: in vivo.
Data set [3] in a line: Toxicity in BALB/c mouse assessed as glucose level at 20 mg/kg, ip measured at 60 mins (reference value: 106 to 141 mg/dl). As to conditions: in vivo.
Data set [4] deals with MCF7. Nature of the data set: Antiproliferative activity against human MCF7 cells assessed as reduction in cell growth at 10 uM incubated for 24 hrs by MTT assay relative to control. The data set is classed as functional. The method in brief: (§1)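 MTT assay. Cells seeded at 4 × 10^4 per well and incubated overnight. Treated 24 h; DMSO served as negative control and doxorubicin as positive control. MTT dye 0.5 mg/mL added for 2 h at 37 °C, formazan dissolved in DMSO, absorbance read at 570 nm. Single-concentration screen at 10; dose-dependent dilutions gave IC50. WI-38 fibroblasts grown in DMEM with 10% FBS and 1% penicillin/streptomycin. Triplicate means ± S.E.M.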

Data set [5] can be described thus: Toxicity in BALB/c mouse assessed as glucose level at 20 mg/kg, ip measured at 30 mins (reference value: 106 to 141 mg/dl). As to conditions: in vivo.
Data set [6] can be described thus: Toxicity in BALB/c mouse assessed as glucose level at 20 mg/kg, ip measured at 0 hrs (reference value: 106 to 141 mg/dl). Particulars: in vivo. The data set is classed as organism-based. Put shortly:
(§2)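 Male BALB/c mice weighing 30-35 g, five per group. Given i.p. at 10 or 20 mg/kg in (2-hydroxypropyl)-β-cyclodextrin solution. Control group received vehicle alone. Blood glucose (mg/dL) measured at 0, 30, 60, 90 and 120 min after injection.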

The nature of data set [7]: Toxicity in BALB/c mouse assessed as glucose level at 10 mg/kg, ip measured at 30 mins (reference value: 106 to 141 mg/dl). As to conditions: in vivo.
Data set [8] concerns the target T1, Ectonucleotide pyrophosphatase/phosphodiesterase family member 1 (Homo sapiens, UniProt P22413).
T1 sequence (P22413 whole entry): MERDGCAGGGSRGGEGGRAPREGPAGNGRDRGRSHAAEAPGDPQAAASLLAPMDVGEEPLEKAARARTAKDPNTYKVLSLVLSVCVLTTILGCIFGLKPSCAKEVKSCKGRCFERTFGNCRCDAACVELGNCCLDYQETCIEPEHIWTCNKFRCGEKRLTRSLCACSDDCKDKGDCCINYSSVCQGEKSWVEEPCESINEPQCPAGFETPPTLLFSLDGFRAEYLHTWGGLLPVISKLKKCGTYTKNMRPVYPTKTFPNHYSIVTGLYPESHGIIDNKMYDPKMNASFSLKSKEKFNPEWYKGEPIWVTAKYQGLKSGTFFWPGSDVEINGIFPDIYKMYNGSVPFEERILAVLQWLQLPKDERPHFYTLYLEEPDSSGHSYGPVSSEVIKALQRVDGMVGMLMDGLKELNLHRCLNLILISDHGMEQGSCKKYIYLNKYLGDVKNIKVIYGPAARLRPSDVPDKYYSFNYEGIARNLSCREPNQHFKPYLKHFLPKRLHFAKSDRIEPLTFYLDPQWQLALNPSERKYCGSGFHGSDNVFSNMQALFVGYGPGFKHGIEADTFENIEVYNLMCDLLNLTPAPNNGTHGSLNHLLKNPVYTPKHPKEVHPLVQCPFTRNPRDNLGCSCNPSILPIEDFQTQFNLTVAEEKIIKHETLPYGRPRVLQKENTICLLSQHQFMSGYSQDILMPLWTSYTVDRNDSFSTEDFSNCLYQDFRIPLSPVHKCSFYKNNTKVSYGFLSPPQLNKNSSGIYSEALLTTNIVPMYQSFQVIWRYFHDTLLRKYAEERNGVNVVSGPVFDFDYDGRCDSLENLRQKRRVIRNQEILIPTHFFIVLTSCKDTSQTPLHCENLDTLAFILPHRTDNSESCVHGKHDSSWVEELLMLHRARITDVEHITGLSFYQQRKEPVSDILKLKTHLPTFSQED
Kind of data set: Inhibition of human NPP1 transfected in COS7 cells using pNP-TMP as substrate incubated for 35 mins. In kind it is cell-based.

The target in data set [9] is T2, Ectonucleotide pyrophosphatase/phosphodiesterase family member 3 (Homo sapiens, UniProt O14638).
T2 sequence (O14638 whole entry): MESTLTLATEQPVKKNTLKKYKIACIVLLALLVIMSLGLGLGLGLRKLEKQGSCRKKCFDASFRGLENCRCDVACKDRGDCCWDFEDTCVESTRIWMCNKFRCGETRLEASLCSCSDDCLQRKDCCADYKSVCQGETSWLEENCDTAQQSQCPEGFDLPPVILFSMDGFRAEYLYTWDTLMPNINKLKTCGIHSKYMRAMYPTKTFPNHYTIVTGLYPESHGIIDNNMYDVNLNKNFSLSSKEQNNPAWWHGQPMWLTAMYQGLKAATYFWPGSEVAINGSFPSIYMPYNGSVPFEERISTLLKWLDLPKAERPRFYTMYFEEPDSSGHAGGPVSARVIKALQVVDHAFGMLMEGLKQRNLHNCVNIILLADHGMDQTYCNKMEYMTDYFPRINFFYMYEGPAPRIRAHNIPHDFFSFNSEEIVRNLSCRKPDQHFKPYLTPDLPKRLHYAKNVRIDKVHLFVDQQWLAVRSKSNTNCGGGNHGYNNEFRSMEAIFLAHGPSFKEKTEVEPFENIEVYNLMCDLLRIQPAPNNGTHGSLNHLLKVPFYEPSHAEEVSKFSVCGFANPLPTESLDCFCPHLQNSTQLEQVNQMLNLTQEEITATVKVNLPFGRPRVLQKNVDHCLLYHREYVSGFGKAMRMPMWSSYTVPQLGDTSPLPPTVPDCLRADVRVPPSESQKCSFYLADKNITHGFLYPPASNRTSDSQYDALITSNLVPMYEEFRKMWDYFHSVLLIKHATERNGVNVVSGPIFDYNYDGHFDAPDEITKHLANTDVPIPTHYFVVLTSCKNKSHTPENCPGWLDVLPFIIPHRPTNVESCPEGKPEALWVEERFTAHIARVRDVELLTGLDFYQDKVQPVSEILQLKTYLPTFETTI
Kind of data set: Inhibition of human NPP3 transfected in COS7 cells using pNP-TMP as substrate incubated for 35 mins. In kind it is cell-based.

Data set [10] has as its system WI-38. Kind of data set: Cytotoxicity against human WI-38 cells assessed as reduction in cell growth incubated for 24 hrs by MTT assay. In kind it is cell-based. Particulars: WI-38, 24 h. Put shortly:
as §1

Data set [11] can be described thus: Toxicity in BALB/c mouse assessed as glucose level at 10 mg/kg, ip measured at 60 mins (reference value: 106 to 141 mg/dl). As to conditions: in vivo.
The test system of data set [12] is HT-29. Nature of the data set: Antiproliferative activity against human HT-29 cells assessed as reduction in cell growth at 10 uM incubated for 24 hrs by MTT assay relative to control. In kind it is functional. The method in brief: as §1
The nature of data set [13]: Toxicity in BALB/c mouse assessed as glucose level at 10 mg/kg, ip measured at 0 hrs (reference value: 106 to 141 mg/dl). In kind it is organism-based. As to conditions: in vivo. The method in brief: as §2
A short description of data set [14]: Toxicity in BALB/c mouse assessed as glucose level at 20 mg/kg, ip measured at 120 mins (reference value: 106 to 141 mg/dl). Particulars: in vivo.
Data set [15] can be described thus: Toxicity in BALB/c mouse assessed as glucose level at 20 mg/kg, ip measured at 90 mins (reference value: 106 to 141 mg/dl). Particulars: in vivo.
The nature of data set [16]: Toxicity in BALB/c mouse assessed as glucose level at 10 mg/kg, ip measured at 90 mins (reference value: 106 to 141 mg/dl). As to conditions: in vivo.

pIC50: −log10 of the molar value.

The pIC50 is −log10 of the IC50, conventionally taken in molar units. The inhibition is the percentage by which the read-out fell short of the control. On to `Cc1ccc(S(=O)(=O)NC(=O)n2ccc3cc(Br)cnc32)cc1`, for which the pIC50 in data set [1] is 5.80; in data set [8], 5.81; in data set [9] it was 6.23; in [10] it was 4.74. In addition, the Activity in data set [2] stood at 121 mg/dL; in data set [3], 114 mg/dL; in [5], 113 mg/dL; in data set [6], 114 mg/dL; in data set [7] it was 103 mg/dL; in data set [11], 122 mg/dL. Besides, the Activity was found to be 108 mg/dL in [13], 121 mg/dL in [14], 128 mg/dL in data set [15] and 124 mg/dL in data set [16]. Also, the inhibition at 10 µM worked out at 28% in data set [4] and 82.4% in data set [12].

The values are drawn from ChEMBL document CHEMBL4814002, “Synthesis, biological evaluation, and docking studies of novel pyrrolo[2,3-b]pyridine derivatives as both ectonucleotide pyrophosphatase/phosphodiesterase inhibitors and antiproliferative agents” (Eur J Med Chem, 2021).
